Rows were chosen to be rich in hits. Some 2% of all compounds tested hit in one or more screens of this group.
PABP1 MLLE inh = inhibitors of microRNA-mediated deadenylation, human PABP1 MLLE binding. P11940. GST-MLLE / FITC-PAM2 fluorescence polarization. inhibition, % at 20 µM. 0.36% of 360,000 active. AID 588489; in the data active = inhibition above about 35%, passing the limit was not always enough;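 also: plate controls were DMSO wells with GST-MLLE for no effect and wells lacking GST-MLLE protein for full effect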
eIF4H inh = inhibitors of RNA binding by human eIF4H; AID 2012; eIF4H fluorescence polarization binding assay; 0.94% of 290,000 active; inhibition, % at 35 µM;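 also: calls also rest on retests at 20 µM and on dose response follow-up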
PABP FP inh = PABP-poly(A) binding inhibition; 1% of 290,000 active; PABP-poly(A) RNA binding, fluorescence polarization; inhibition, % at 35 µM; P11940;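 also: calls also rest on retests at 20 µM and on dose response follow-up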
DNA FID counter = fluorescent intercalator displacement, NS3 helicase counter-screen; DNA fluorescent intercalator displacement, fluorescence; inhibition, % at 7.9 µM; 0.17% of 290,000 active; in the data active = inhibition above about 37%;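 also: 0% = vehicle and 100% = reference compound; higher means more ethidium bromide displaced from hairpin DNA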
core dimer inh = blocks dimerization of HCV core protein; 0.33% of 300,000 active; TR-FRET GST/Flag-core106 dimerization, 1536-well; inhibition, % at 5 µM; AID 1899;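 active = inhibition above the mean of all tested compounds plus 3 SD, set per screening campaign, cut at about 45% in these data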
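assay system = GST-tagged and Flag-tagged HCV core protein residues 1-106 | controls = unlabelled core106 and no-GST-core106 wells | incubation = compound-protein-antibody incubation 4 h at 22.5 °C | probe or stimulus = Eu donor and XL665 acceptor anti-tag antibodies | read-out = % inhibition based on acceptor/donor emission ratio | signal = TR-FRET 671 and 617 nm emission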
NS3 helicase inh = HCV NS3 helicase inhibition. NS3 helicase DNA unwinding, Cy5 molecular beacon fluorescence. 0.56% of 290,000 active. inhibition, % at 10.9 µM. AID 1800;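 active = inhibition above the mean of all tested compounds plus 3 SD, set per campaign, cut at about 35% in these data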;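 also: 0% = DMSO wells and 100% = thioflavine S control wells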
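test system = hepatitis C virus NS3 helicase domain fragment enzyme | reagent = annealed dual-labelled DNA beacon duplex, ATP-started | times = 1 h at 25 °C | detection = Cy5 fluorescence, 0 and 60 min reads | read-out basis = percent inhibition from t60/t0 fluorescence ratio | control set = DMSO and thioflavine S | replication = one well per compound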
Starred values were filed as active, the others as inactive; ! = not confirmed by another sample. Unless noted, no rule for the calls is given here.

`O=C1OCC(c2ccccc2)=C1c1ccccc1` gave PABP1 MLLE inh 0.0, eIF4H inh 2.1, PABP FP inh 11.5, DNA FID counter -9.1, core dimer inh -4.4 and NS3 helicase inh -1.2.
`c1cncc(-c2nnc(-c3cccnc3)nn2)c1` gave PABP1 MLLE inh 40.5*, eIF4H inh -14.6, PABP FP inh 6.3, DNA FID counter 1.4, core dimer inh -17.8 and NS3 helicase inh -8.5.
For Cc1nc(C(F)(F)F)ccc1C(=O)N1CCC1(C)C(=O)Nc1ccc2c(c1)OCO2 (stereo unspecified) the results were PABP1 MLLE inh -1.0.
`CCOC(=O)c1sc(N/N=C/c2cc(Br)c(O)c(OC)c2)nc1C` gave PABP1 MLLE inh -48.2, eIF4H inh 3.6, PABP FP inh 6.5, DNA FID counter 7.0, core dimer inh -10.7 and NS3 helicase inh 2.4.
Screening CCCn1nc(C(=O)Nc2cc(OCC)c(N3CCOCC3)cc2OCC)c2ccccc2c1=O returned PABP1 MLLE inh 7.3.
CCCn1c(/C=C/c2cc[n+](C)cc2)nc2ccccc21 was read as PABP1 MLLE inh -19.9, eIF4H inh 38.5, PABP FP inh 87.7*, DNA FID counter 0.5, core dimer inh 1.2 and NS3 helicase inh 6.7.
CCc1ccc(/C=N/NC(=O)c2cc(-c3ccccc3OC)nc3ccccc23)s1 was read as PABP1 MLLE inh -11.1, eIF4H inh 0.0, PABP FP inh -7.3, DNA FID counter -12.8, core dimer inh 55.7* and NS3 helicase inh -5.1.
Cc1cc(CNC(=O)COC(=O)Cn2[nH]c(=O)c3ccccc3c2=O)cc(C)c1O was read as PABP1 MLLE inh -8.3 and core dimer inh -1.6.
Screening COc1ccccc1/C=C/C=c1\sc2nc(=O)c(Cc3ccccc3)nn2c1=O returned PABP1 MLLE inh -23.3, eIF4H inh 65.3*, PABP FP inh 41.1*, DNA FID counter -19.0, core dimer inh 61.3* and NS3 helicase inh 13.2.
Screening CC1(C)CC2(C)OC(=N)C1(C#N)C2(C#N)C#N (stereo unspecified) returned PABP1 MLLE inh 20.2, eIF4H inh -3.3, PABP FP inh 2.5, DNA FID counter 1.0, core dimer inh -6.2 and NS3 helicase inh -3.1.
`Cc1ccc(Cn2c(C(C)Nc3nc(C)cs3)nc3cc(Cl)c(Cl)cc32)cc1` (stereo unspecified) gave core dimer inh -2.3.
Screening O=C(CSc1nc2cc(Cl)ccc2s1)c1cc2ccccc2o1 returned PABP1 MLLE inh -16.7, eIF4H inh 45.1*, PABP FP inh 80.6*, DNA FID counter -7.3, core dimer inh 12.2 and NS3 helicase inh 2.7.
Screening Cc1cc(-c2nnco2)c(C)n1-c1ccc(F)cc1 returned PABP1 MLLE inh -9.4, eIF4H inh 2.8, PABP FP inh 3.8, DNA FID counter -7.5, core dimer inh 1.4 and NS3 helicase inh -0.9.
O=C(NS(=O)(=O)N1CCOCC1)C1=C(N2CCCC2)COC1=O was read as PABP1 MLLE inh -8.5.
COc1cc(C(=S)N2CCOCC2)cc(OC)c1OS(=O)(=O)c1ccc(C)cc1 was read as PABP1 MLLE inh 42.2*, eIF4H inh -1.0, PABP FP inh 0.3, DNA FID counter -28.0, core dimer inh 0.8 and NS3 helicase inh -10.4.
Screening Cc1ccc(S(=O)(=O)N(CCC(=O)NCc2ccc(S(N)(=O)=O)cc2)c2ccccc2)cc1 returned PABP1 MLLE inh 16.9.
COCCCN1C(=O)C(CC(=O)NC(c2ccccc2)c2ccccc2)CC(C(=O)N(C(C)C)C(C)C)=C1C (stereo unspecified) was read as PABP1 MLLE inh 3.4.
`COc1ccc(C(=O)NC2(C(F)(F)F)N=C3SCCN3C2=O)cc1` (stereo unspecified) gave PABP1 MLLE inh 40.3*, eIF4H inh -1.9, PABP FP inh 2.6, DNA FID counter -5.8, core dimer inh 0.9 and NS3 helicase inh 7.3.
C=CCn1c(COc2ccc(OC)cc2)nnc1SCn1nnc2ccccc2c1=O was read as PABP1 MLLE inh -40.0, eIF4H inh active, PABP FP inh 63.1*, DNA FID counter -29.2, core dimer inh 0.8 and NS3 helicase inh 1.6.
